According to ChEMBL document CHEMBL1926614, “Substituted thiazoles V. synthesis and antitumor activity of novel thiazolo[2,3-b]quinazoline and pyrido[4,3-d]thiazolo[3,2-a]pyrimidine analogues” (2012):

Legend:
Assay type in all cases: functional
K562 = test: Growth inhibition of human K562 cells at 10 uM after 48 hrs by coulter counting; conditions: K562, 48 h, read-out: GI
Method in brief: (§1)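 Single-dose primary screen across the full NCI 60-cell-line panel. Stocks were made in DMSO and diluted in PBS to a final DMSO below 1%. Cultures at 6 × 10⁴ cells/ml were run in duplicate wells alongside PBS/DMSO vehicle controls at 37 °C in humidified 5% CO₂. Data were expressed as percent growth of treated cells.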

CAKI-1 = test: Growth inhibition of human Caki1 cells at 10 uM after 48 hrs by coulter counting; conditions: CAKI-1, 48 h, read-out: GI; method in brief: as §1
UO-31 = test: Growth inhibition of human UO31 cells at 10 uM after 48 hrs by coulter counting; conditions: UO-31, 48 h, read-out: GI
Method in brief: (§2)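 Single-dose screen in the NCI 60 human tumor cell line panel (nine subpanels). Compounds dissolved in DMSO and diluted in phosphate buffered saline, keeping final DMSO below 1%. Added in duplicate wells to cells at 6 × 10⁴ cells/ml. Controls held PBS and DMSO at matching dilutions. Incubated at 37 °C, humidified, 5% CO₂. Reported as percent growth of treated cells.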

SK-MEL-2 = test: Growth inhibition of human SK-MEL-2 cells at 10 uM after 48 hrs by coulter counting; conditions: SK-MEL-2, 48 h, read-out: GI; method in brief: as §1
M14 = test: Growth inhibition of human M14 cells at 10 uM after 48 hrs by coulter counting; conditions: M14, 48 h, read-out: GI; method in brief: as §1
SK-MEL-5 = test: Growth inhibition of human SK-MEL-5 cells at 10 uM after 48 hrs by coulter counting; conditions: SK-MEL-5, 48 h, read-out: GI; method in brief: as §1
HL-60(TB) = test: Growth inhibition of human HL-60(TB) cells at 10 uM after 48 hrs by coulter counting; conditions: HL-60, 48 h, read-out: GI
Method in brief: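 Test compound was dissolved in DMSO and diluted in phosphate-buffered saline to a final DMSO level below 1%. Dilutions were plated in duplicate with cell culture at 6 × 10⁴ cells/ml. Vehicle controls held PBS and DMSO at matching dilutions. Incubation was at 37 °C, humidified, under 5% CO₂. Data were reported as percent growth of treated cells.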

UACC-257 = test: Growth inhibition of human UACC257 cells at 10 uM after 48 hrs by coulter counting; conditions: UACC-257, 48 h, read-out: GI; method in brief: as §2
HOP-62 = test: Growth inhibition of human HOP62 cells at 10 uM after 48 hrs by coulter counting; conditions: HOP-62, 48 h, read-out: GI; method in brief: as §1
NCI-H522 = test: Growth inhibition of human NCI-H522 cells at 10 uM after 48 hrs by coulter counting; conditions: NCI-H522, 48 h, read-out: GI; method in brief: as §1
SK-MEL-28 = test: Growth inhibition of human SK-MEL-28 cells at 10 uM after 48 hrs by coulter counting; conditions: SK-MEL-28, 48 h, read-out: GI; method in brief: as §1
HT-29 = test: Growth inhibition of human HT-29 cells at 10 uM after 48 hrs by coulter counting; conditions: HT-29, 48 h, read-out: GI; method in brief: as §1
UACC-62 = test: Growth inhibition of human UACC62 cells at 10 uM after 48 hrs by coulter counting; conditions: UACC-62, 48 h, read-out: GI; method in brief: as §2
U-251 = test: Growth inhibition of human U251 cells at 10 uM after 48 hrs by coulter counting; conditions: U-251, 48 h, read-out: GI; method in brief: as §2
LOX IMVI = test: Growth inhibition of human LOXIMVI cells at 10 uM after 48 hrs by coulter counting; conditions: read-out: GI; method in brief: as §1
EKVX = test: Growth inhibition of human EKVX cells at 10 uM after 48 hrs by coulter counting; conditions: read-out: GI; method in brief: as §1
TK-10 = test: Growth inhibition of human TK10 cells at 10 uM after 48 hrs by coulter counting; conditions: TK-10, 48 h, read-out: GI; method in brief: as §2
BT-549 = test: Growth inhibition of human BT549 cells at 10 uM after 48 hrs by coulter counting; conditions: BT-549, 48 h, read-out: GI; method in brief: as §1
[1] = Growth inhibition of human NCI-322M cells at 10 uM after 48 hrs by coulter counting; conditions: read-out: GI; method in brief: as §1
NCI-H460 = test: Growth inhibition of human NCI-H460 cells at 10 uM after 48 hrs by coulter counting; conditions: NCI-H460, 48 h, read-out: GI; method in brief: as §1
NCI-H23 = test: Growth inhibition of human NCI-H23 cells at 10 uM after 48 hrs by coulter counting; conditions: NCI-H23, 48 h, read-out: GI; method in brief: as §1
ACHN = test: Growth inhibition of human ACHN cells at 10 uM after 48 hrs by coulter counting; conditions: read-out: GI; method in brief: as §1
RPMI-8226 = test: Growth inhibition of human RPMI8226 cells at 10 uM after 48 hrs by coulter counting; conditions: RPMI-8226, 48 h, read-out: GI; method in brief: as §1
DU-145 = test: Growth inhibition of human DU145 cells at 10 uM after 48 hrs by coulter counting; conditions: DU-145, 48 h, read-out: GI; method in brief: as §1
SN12C = test: Growth inhibition of human SN12C cells at 10 uM after 48 hrs by coulter counting; conditions: read-out: GI; method in brief: as §1
T47D = test: Growth inhibition of human T47D cells at 10 uM after 48 hrs by coulter counting; conditions: read-out: GI; method in brief: as §2
SF-295 = test: Growth inhibition of human SF295 cells at 10 uM after 48 hrs by coulter counting; conditions: SF-295, 48 h, read-out: GI; method in brief: as §1
NCI/ADR-RES = test: Growth inhibition of human NCI/ADR-RES cells at 10 uM after 48 hrs by coulter counting; conditions: read-out: GI; method in brief: as §1
MOLT-4 = test: Growth inhibition of human MOLT4 cells at 10 uM after 48 hrs by coulter counting; conditions: MOLT-4, 48 h, read-out: GI; method in brief: as §1
SNB-19 = test: Growth inhibition of human SNB19 cells at 10 uM after 48 hrs by coulter counting; conditions: SNB-19, 48 h, read-out: GI; method in brief: as §1
SNB-75 = test: Growth inhibition of human SNB75 cells at 10 uM after 48 hrs by coulter counting; conditions: SNB-75, 48 h, read-out: GI; method in brief: as §1
NCI-H226 = test: Growth inhibition of human NCI-H226 cells at 10 uM after 48 hrs by coulter counting; conditions: NCI-H226, 48 h, read-out: GI; method in brief: as §1
A549 = test: Growth inhibition of human A549 cells at 10 uM after 48 hrs by coulter counting; conditions: A549, 48 h, read-out: GI; method in brief: as §1
HCT-15 = test: Growth inhibition of human HCT15 cells at 10 uM after 48 hrs by coulter counting; conditions: HCT-15, 48 h, read-out: GI; method in brief: as §1
786-0 = test: Growth inhibition of human 786-0 cells at 10 uM after 48 hrs by coulter counting; conditions: 786-0, 48 h, read-out: GI; method in brief: as §1
HCT-116 = test: Growth inhibition of human HCT116 cells at 10 uM after 48 hrs by coulter counting; conditions: HCT-116, 48 h, read-out: GI; method in brief: as §1
KM12 = test: Growth inhibition of human KM12 cells at 10 uM after 48 hrs by coulter counting; conditions: KM12, 48 h, read-out: GI; method in brief: as §1
MDA-MB-435 = test: Growth inhibition of human MDA-MB-435 cells at 10 uM after 48 hrs by coulter counting; conditions: MDA-MB-435, 48 h, read-out: GI; method in brief: as §1
MCF7 = test: Growth inhibition of human MCF7 cells at 10 uM after 48 hrs by coulter counting; conditions: MCF7, 48 h, read-out: GI; method in brief: as §1
SF-268 = test: Growth inhibition of human SF268 cells at 10 uM after 48 hrs by coulter counting; conditions: SF-268, 48 h, read-out: GI; method in brief: as §1
OVCAR-8 = test: Growth inhibition of human OVCAR8 cells at 10 uM after 48 hrs by coulter counting; conditions: OVCAR-8, 48 h, read-out: GI; method in brief: as §1
CCRF-CEM = test: Growth inhibition of human CCRF-CEM cells at 10 uM after 48 hrs by coulter counting; conditions: read-out: GI; method in brief: as §1
A498 = test: Growth inhibition of human A498 cells at 10 uM after 48 hrs by coulter counting; conditions: A498, 48 h, read-out: GI; method in brief: as §1

CCN1CC2=C(N=C3SC=CN3C2c2cccs2)/C(=C/c2cccs2)C1 (stereo not drawn)
inhibition of growth at 10 µM (K562): > 10%
inhibition of growth at 10 µM (CAKI-1): > 10%
inhibition of growth at 10 µM (UO-31): 26.2%
inhibition of growth at 10 µM (SK-MEL-2): > 10%
inhibition of growth at 10 µM (M14): > 10%
inhibition of growth at 10 µM (SK-MEL-5): > 10%
inhibition of growth at 10 µM (HL-60(TB)): > 10%
inhibition of growth at 10 µM (UACC-257): > 10%
inhibition of growth at 10 µM (HOP-62): > 10%
inhibition of growth at 10 µM (NCI-H522): > 10%
inhibition of growth at 10 µM (SK-MEL-28): > 10%
inhibition of growth at 10 µM (HT-29): > 10%
inhibition of growth at 10 µM (UACC-62): > 10%
inhibition of growth at 10 µM (U-251): > 10%
inhibition of growth at 10 µM (LOX IMVI): > 10%
inhibition of growth at 10 µM (EKVX): > 10%
inhibition of growth at 10 µM (TK-10): > 10%
inhibition of growth at 10 µM (BT-549): > 10%
inhibition of growth at 10 µM [1]: > 10%
inhibition of growth at 10 µM (NCI-H460): > 10%
inhibition of growth at 10 µM (NCI-H23): > 10%
inhibition of growth at 10 µM (ACHN): > 10%
inhibition of growth at 10 µM (RPMI-8226): > 10%
inhibition of growth at 10 µM (DU-145): > 10%
inhibition of growth at 10 µM (SN12C): > 10%
inhibition of growth at 10 µM (T47D): 11.4%
inhibition of growth at 10 µM (SF-295): > 10%
inhibition of growth at 10 µM (NCI/ADR-RES): > 10%
inhibition of growth at 10 µM (MOLT-4): > 10%
inhibition of growth at 10 µM (SNB-19): > 10%
inhibition of growth at 10 µM (SNB-75): 14.2%
inhibition of growth at 10 µM (NCI-H226): > 10%
inhibition of growth at 10 µM (A549): > 10%
inhibition of growth at 10 µM (HCT-15): > 10%
inhibition of growth at 10 µM (786-0): > 10%
inhibition of growth at 10 µM (HCT-116): > 10%
inhibition of growth at 10 µM (KM12): > 10%
inhibition of growth at 10 µM (MDA-MB-435): > 10%
inhibition of growth at 10 µM (MCF7): > 10%
inhibition of growth at 10 µM (SF-268): > 10%
inhibition of growth at 10 µM (OVCAR-8): > 10%
inhibition of growth at 10 µM (CCRF-CEM): > 10%
inhibition of growth at 10 µM (A498): 21.6%
